# Shown are actives, neighbours in structure and some others; about 5.7% of the full set was active somewhere.
# CSC inhib – cancer stem cell inhibition. cancer stem cell-like cells viability, luminescence. inhibition, % at 7.5 µM. 300,000 compounds, 1.1% hits. AID 2717; in the data active means inhibition above about 75%; inconclusive means no clear call, values can overlap the other calls; tested in HMLE shEcad cells
# Beta cell apopt – beta cell apoptosis inhibition. INS-1E cytokine-induced death, ATP luminescence, 48 h; percent of positive-control rescue, neutral wells zero. protection from apoptosis, % (test concentration not listed). 300,000 compounds, 0.8% hits. AID 435005;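 active means Every replicate reaches about 75%, or at least half do and their mean reaches it too, limit read from the data; inconclusive means At least half of replicates reach the limit but their mean does not; inactive means Under half of replicates reach the limit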;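 further: 0% = cytokine-treated negative control wells and 100% = positive control rescue; higher means more ATP so stronger rescue from cytokine killing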
# Calb FLC – C. albicans growth modulation with fluconazole | growth inhibition, % (concentration not given with the values) | AID 1979 | C. albicans CaCi-2 (fluconazole-resistant clinical isolate) + fluconazole, Alamar Blue growth, 48 h | 300,000 compounds, 0.57% hits;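 active means growth inhibition above about 58% in most replicates, limit read from the data, passing the limit was not always enough; inconclusive means exactly half the replicates above a set limit; inactive means most replicates below a set limit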;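 further: all wells also contain fluconazole at 8 µg/ml as a sub-toxic cotreatment; 0% = median of DMSO wells and 100% = median of geldanamycin control wells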
# T cruzi inh – T. cruzi replication inhibition; AID 1885; T. cruzi beta-gal in NIH3T3, luminescence, 90 h; inhibition, % (no concentration beside the values); 300,000 compounds, 1.4% hits;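 active means mean inhibition across valid replicates above about 55%, limit read from the data; inconclusive means mean below that limit but half or more replicates reach it; inactive means mean below it, under half of replicates reach it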;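 further: signal also drops with host cell toxicity which is not excluded here; 0% = plate median of DMSO wells and 100% = zero luminescence signal; higher percent means less beta-gal luminescence so fewer parasites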
#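 Assay system: NIH/3T3 fibroblasts plus reporter T. cruzi. Amount: NIH/3T3 cells, 5,000 per well. Buffer or medium: DMEM, 2% fetal bovine serum. Doses: compound pinned at 50 nL/well, DMSO. Schedule: ≥90 h infection period, 3 h prior cell attachment. Signal: luminescent β-galactosidase signal after 60 min lysis. Read-out: parasite load inhibition, %.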
# SKKanGAS inh – blocks kanamycin growth of S. pyogenes SKKanGAS strain; BacTiter-Glo, 6 h; inhibition, % at 7.5 µM; 300,000 compounds, 1.3% hits;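 active means mean replicate score, as percent of positive control median, at least 50; inconclusive means mean below 50 but one replicate at or above 50; inactive means mean and every replicate below 50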;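 further: strain carries kanamycin resistance gene driven by streptokinase promoter and grows in 40 µg/ml kanamycin; loss of luminescence reflects streptokinase promoter inhibition or plain growth inhibition; 0% = median of DMSO wells and 100% = positive control at its reference dose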
# Mdm2-MdmX inh – inhibitors of human Mdm2/MdmX interaction; SaOS-2 split-luciferase Mdm2/MdmX complementation, luminescence; O15151+Q00987; 330,000 compounds, 3% hits; inhibition, % at 8 µM;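 active means inhibition of at least 50% at 8 µM in the primary screen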
# Target sequence (O15151 whole entry, looked up): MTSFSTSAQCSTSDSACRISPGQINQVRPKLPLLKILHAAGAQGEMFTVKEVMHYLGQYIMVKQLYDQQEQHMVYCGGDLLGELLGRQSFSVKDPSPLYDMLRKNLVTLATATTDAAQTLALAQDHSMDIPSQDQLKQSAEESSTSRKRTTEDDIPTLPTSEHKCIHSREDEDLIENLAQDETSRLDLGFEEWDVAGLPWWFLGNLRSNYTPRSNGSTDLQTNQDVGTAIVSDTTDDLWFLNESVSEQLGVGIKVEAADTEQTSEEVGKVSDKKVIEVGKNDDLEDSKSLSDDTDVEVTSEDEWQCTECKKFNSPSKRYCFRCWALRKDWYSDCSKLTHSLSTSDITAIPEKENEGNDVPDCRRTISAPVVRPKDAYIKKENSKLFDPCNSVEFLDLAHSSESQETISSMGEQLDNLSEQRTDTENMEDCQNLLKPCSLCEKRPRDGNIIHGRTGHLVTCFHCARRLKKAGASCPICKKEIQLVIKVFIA
# Target sequence (Q00987 whole entry, looked up): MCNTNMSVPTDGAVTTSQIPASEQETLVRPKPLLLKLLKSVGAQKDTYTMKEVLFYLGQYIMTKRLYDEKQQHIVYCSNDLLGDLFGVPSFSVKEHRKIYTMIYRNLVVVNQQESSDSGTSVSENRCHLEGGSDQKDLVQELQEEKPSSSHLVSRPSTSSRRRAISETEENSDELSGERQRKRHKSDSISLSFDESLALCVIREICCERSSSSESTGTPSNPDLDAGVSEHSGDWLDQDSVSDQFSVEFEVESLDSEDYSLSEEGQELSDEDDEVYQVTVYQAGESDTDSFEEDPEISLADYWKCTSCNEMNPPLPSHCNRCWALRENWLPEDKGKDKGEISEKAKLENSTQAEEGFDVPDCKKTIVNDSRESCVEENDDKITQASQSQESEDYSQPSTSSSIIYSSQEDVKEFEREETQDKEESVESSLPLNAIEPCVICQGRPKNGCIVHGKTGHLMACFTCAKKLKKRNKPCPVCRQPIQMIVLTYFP
# Mdm2 MdmX conf – human Mdm2/MdmX binding inhibition, confirmed; luminescent assay; inhibition, % at 8 µM; shares compounds with Mdm2-MdmX inh; 10,000 compounds, 55% hits; AID 489028; in the data active means inhibition above about 40%
# FLuc counter – inhibits full-length luciferase, flagging false Mdm2/MdmX hits. inhibition, % at 8 µM. SaOS-2 full-length luciferase counterscreen, luminescence. 6,200 compounds, 77% hits. shares compounds with Mdm2-MdmX inh;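 active means mean inhibition at 8 µM reaching about 37%, which flags the compound as non-specific, limit read from the data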;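 further: p53-null SaOS-2 cells with luciferase driven by a doxycycline-inducible promoter; compound on cells about two nights before reading with doxycycline added after day one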
# * = called active by the depositor; ? = inconclusive; nt = no result shown; ! = a repeat was not active.
SMILES,CSC inhib,Beta cell apopt,Calb FLC,T cruzi inh,SKKanGAS inh,Mdm2-MdmX inh,Mdm2 MdmX conf,FLuc counter
Cc1cc(=O)oc2cc(OCC(=O)N3CC(=O)Nc4ccccc43)c(Cl)cc12,-14.3,-2.2,nt,nt,nt,-4.6,nt,nt
Cc1ccnc2c1ccc1ccccc12,-9.8,nt,3.0,-3.0,-7.6,10.9,nt,nt
COc1ccc(/C=C/C(O)=C(\C#N)c2nnc(N3CCOCC3)n2-c2ccccc2)cc1OC,18.7,-0.9,0.0,-7.7,-3.3,8.1,nt,nt
COc1ccccc1N1CCN(Cc2ccc(OC)c(OC)c2OC)CC1,-6.6,-1.6,-25.5,16.4,0.3,4.5,nt,nt
C[C@@]12CCC=C[C@H]1[C@H](c1ccc3ccccc3c1/C=C/c1ccccc1)N(Cc1ccccc1)C2=O,65.5,12.8,-1.2,-6.4,27.7,64.7*,15.3,nt
Cc1ccc2c(c1)-n1c(nc3cc(F)ccc3c1=O)C(Cc1ccc(O)cc1)NC2=O (stereo not drawn),-11.6,-0.5,nt,nt,nt,1.0,nt,nt
CCN(c1ccc(OC)cc1)S(=O)(=O)c1ccc(-c2cc(C)no2)s1,-18.8,3.7,6.5,-5.4,1.5,57.2*,48.0*,58.9*
COC(=O)c1ccc(-c2noc(CN(C)CC3CCCCO3)n2)cc1 (stereo not drawn),-15.3,-6.5,-8.7,-0.7,-2.5,11.0,nt,nt
Cc1ccnc2c1ccc1cccnc12,nt,nt,nt,nt,nt,83.5*,86.5*,22.9
Cc1ccc(O)c(C(=O)c2cnc3c(c2)CN(C)C(=O)N3)c1,21.4,-11.1,-14.4,-61.2,-7.8,62.9*,48.6*,56.0*
CC(=O)c1ccc(NC(=O)Nc2ccc3c(c2)N(C)C(=O)CS3)cc1,-1.6,-5.8,-10.5,-3.3,18.0,69.0*,35.0,nt
CCNC(=O)CC1C(=O)N(CC)C(=S)N1NC(=O)c1cccnc1 (stereo not drawn),-0.8,-3.8,-4.5,-3.4,5.0,19.4,nt,nt
CCOC(=O)c1c(NC(=O)CSc2nc3ccc(OC)cc3[nH]2)sc2c1CC(C)(C)NC2(C)C,-5.7,-2.7,-0.3,46.2,-1.1,44.2,nt,nt
Cc1oc2c(cc(NS(=O)(=O)c3ccc(F)cc3)c3ccccc32)c1C(=O)O,nt,-4.9,40.9,-14.3,25.9,-13.7,nt,nt
O=C(CSc1nc(Nc2ccccc2)nc(N2CCOCC2)n1)Nc1ccccc1Cl,26.1,14.3,-3.9,40.8,-2.8,75.1*,24.6,nt
Cc1ccccc1C(=O)N1CCN(c2ccc(NC(=S)NC(=O)c3cccs3)cc2)CC1,48.9,8.9,23.2,24.0,24.5,52.9*,39.6,75.1*
Fc1ccc(-c2nc(-c3cnccn3)no2)c(Cl)c1,1.4,4.3,4.4,4.0,5.3,-66.6,nt,nt
COc1cccc(Oc2cn[nH]c2-c2ccc(OC)cc2O)c1,35.3,nt,2.6,7.0,14.4,27.3,nt,nt
COc1ccc(C2=NN(C(=O)COC(=O)c3ccc(S(C)(=O)=O)c([N+](=O)[O-])c3)C(c3ccco3)C2)cc1 (stereo not drawn),95.9*,-11.1,nt,nt,nt,97.6*,91.1*,52.5*
CN1CCN(CCC(=O)N2c3ccccc3Sc3ccc(C(F)(F)F)cc32)CC1,-0.8,2.2,3.0,26.5,-5.3,13.3,nt,nt
COc1ccccc1NC(=O)c1sc2ncn(Cc3ccc(C)cc3)c(=O)c2c1C,-7.5,6.9,-6.2,26.9,10.0,54.8*,-6.9,nt
Cc1onc(-c2ccccc2)c1C(=O)NC(=S)NNC(=O)c1ccc(O)cc1O,34.4,90.7*,-3.0,-31.0,80.1*,58.8*,43.0*,71.0*
Nc1ccc(N2CCCCC2)cc1N1CCCCC1,26.1,113.2*,-0.2,62.3*,24.3,80.4*,19.9,nt
c1ccc(Cc2c[nH]c3ccccc23)cc1,2.1,nt,2.4,2.5,5.2,16.2,nt,nt
O=c1oc2ccccc2cc1-c1csc(Nc2nc3ccc(F)cc3s2)n1,23.8,63.9,-0.6,-16.5,-5.1,40.1,nt,nt

# Source: PubChem BioAssay (several laboratories)
